What was measured:
[1] = system: K562/R7; experiment: Inhibition of p-gp (unknown origin) in doxorubicin-resistant human K562/R7 cells assessed as increase in daunorubicin accumulation measured as fluorescence ratio at 10 uM incubated for 1 hr with 10 uM daunorubicin by flow cytometry relative to control; assay type: cell-based
Procedure, shortened: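 Resistant K562/R7 cells ([…]) incubated 1 h at 37 °C in RPMI 1640 with daunorubicin 10 µM, with or without steroid at 10 µM; intracellular fluorescence read by flow cytometry. Accumulation index = daunorubicin fluorescence ratio with/without modulator. Cyclosporin A as positive control. Duplicates, at least three separate experiments.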

[2] = Intrinsic cytotoxicity against human K562 cells assessed as cell survival […] by MTT assay; assay type: cell-based; settings: read-out: Survival

CC(=O)[C@H]1CC[C@H]2[C@@H]3CC[C@@H]4CC(=O)CC[C@]4(C)[C@H]3[C@H](O)C[C@]12C
Ratio [1]: 1

CC(=O)[C@@]1(O[C@H]2CCCCO2)CC[C@H]2[C@@H]3CC[C@@H]4CC(=O)CC[C@]4(C)[C@H]3CC[C@@]21C
Ratio [1]: 2.4

COCCCC(C)[C@H]1CC[C@H]2[C@@H]3[C@H](O[C@H]4CCCCO4)C[C@@H]4CC(=O)CC[C@]4(C)[C@H]3C[C@H](OC(=O)c3ccccc3)[C@]12C (some centres not stated)
Ratio [1]: 3.1 | viability [2]: 56.3%

CC(=O)[C@H]1CC[C@H]2[C@H]3[C@H]([C@H](O[C@H]4CCCCO4)C[C@]12C)[C@@]1(C)CCC(=O)C[C@H]1C[C@H]3OC1CCCCO1 (mixture of isomers)
Ratio [1]: 2.5 | viability [2]: 84.4%

COc1ccc(CCN(C)CCCC(C#N)(c2ccc(OC)c(OC)c2)C(C)C)cc1OC (configuration not stated)
viability [2]: 93.3%

CC(=O)[C@H]1CC[C@H]2[C@H]3[C@H]([C@H](OC(=O)c4ccccc4)C[C@]12C)[C@@]1(C)CCC(=O)C[C@H]1C[C@H]3O
Ratio [1]: 2.3 | viability [2]: 81.1%

CC(=O)[C@H]1CC[C@H]2[C@@H]3CCC4=CC(=O)CC[C@]4(C)[C@H]3CC[C@]12C [PROGESTERONE]
Ratio [1]: 1.2 | viability [2]: 81.6%

CC(=O)[C@@]1(O)CC[C@H]2[C@@H]3CCC4=CC(=O)CC[C@]4(C)[C@H]3CC[C@@]21C
Ratio [1]: 1

CC(=O)[C@H]1CC[C@H]2[C@H]3[C@H]([C@H](O[C@@H]4CCCCO4)C[C@]12C)[C@@]1(C)CCC(=O)C[C@H]1C[C@H]3OC(=O)c1ccccc1
Ratio [1]: 2.9 | viability [2]: 80.8%

CC(=O)[C@H]1CC[C@H]2[C@@H]3[C@H](OC4CCCCO4)C[C@@H]4CC(=O)CC[C@]4(C)[C@H]3CC[C@]12C (mixture of isomers)
Ratio [1]: 2.4

CC(=O)[C@@]1(O[C@@H]2CCCCO2)CC[C@H]2[C@@H]3CC[C@@H]4CC(=O)CC[C@]4(C)[C@H]3[C@H](O[C@H]3CCCCO3)C[C@@]21C
Ratio [1]: 2.5 | viability [2]: 67.9%

CC(=O)[C@@]1(O)CC[C@H]2[C@@H]3CC[C@@H]4CC(=O)CC[C@]4(C)[C@H]3CC[C@@]21C
Ratio [1]: 1.1

CC(=O)[C@@]1(O[C@@H]2CCCCO2)CC[C@H]2[C@@H]3CC[C@@H]4CC(=O)CC[C@]4(C)[C@H]3CC[C@@]21C
Ratio [1]: 2.3

CC#C[C@]1(O)CC[C@H]2[C@@H]3CCC4=CC(=O)CCC4=C3[C@@H](c3ccc(N(C)C)cc3)C[C@@]21C [MIFEPRISTONE]
Ratio [1]: 2.4 | viability [2]: 95.6%

COCO[C@@H]1C[C@@H]2CC(=O)CC[C@]2(C)[C@H]2C[C@H](OC(=O)c3ccccc3)[C@]3(C)[C@@H](C(C)CCC(=O)OC)CC[C@H]3[C@H]12 (some centres not stated)
Ratio [1]: 3.8 | viability [2]: 43.5%

CC(=O)[C@H]1CC[C@H]2[C@@H]3CC[C@@H]4CC(=O)CC[C@]4(C)[C@H]3[C@H](O[C@H]3CCCCO3)C[C@]12C
Ratio [1]: 2.5

CC(=O)[C@H]1CC[C@H]2[C@@H]3[C@H](OC(=O)c4ccccc4)C[C@@H]4CC(=O)CC[C@]4(C)[C@H]3CC[C@]12C
Ratio [1]: 2.2

CC(=O)[C@H]1CC[C@H]2[C@@H]3CC[C@H]4CC(=O)CC[C@]4(C)[C@H]3CC[C@]12C
Ratio [1]: 1

COC(=O)CCC(C)[C@H]1CC[C@H]2[C@@H]3[C@H](OC(=O)c4ccccc4)C[C@@H]4CC(=O)CC[C@]4(C)[C@H]3C[C@H](O[C@@H]3CCCCO3)[C@]12C (some centres not stated)
Ratio [1]: 2.1 | viability [2]: 56.4%

COC(=O)CCC(C)[C@H]1CC[C@H]2[C@@H]3[C@H](OC(=O)c4ccccc4)C[C@@H]4CC(=O)CC[C@]4(C)[C@H]3C[C@H](OC(=O)c3ccccc3)[C@]12C (some centres not stated)
Ratio [1]: 1.5 | viability [2]: 57.3%

COC(=O)CCC(C)[C@H]1CC[C@H]2[C@@H]3[C@H](O[C@@H]4CCCCO4)C[C@@H]4CC(=O)CC[C@]4(C)[C@H]3C[C@H](OC(=O)c3ccccc3)[C@]12C (some centres not stated)
Ratio [1]: 2.9 | viability [2]: 51.3%

CC(=O)[C@H]1CC[C@H]2[C@H]3[C@H]([C@H](O[C@@H]4CCCCO4)C[C@]12C)[C@@]1(C)CCC(=O)C[C@H]1C[C@H]3OC1CCCCO1 (mixture of isomers)
Ratio [1]: 2.6 | viability [2]: 86.7%

COCO[C@H]1C[C@H]2[C@@H]([C@H](OC(=O)c3ccccc3)C[C@@H]3CC(=O)CC[C@@]32C)[C@@H]2CC[C@H](C(C)CCC(=O)OC)[C@@]12C (some centres not stated)
Ratio [1]: 2.9 | viability [2]: 49.7%

COCCCC(C)[C@H]1CC[C@H]2[C@@H]3[C@H](O[C@@H]4CCCCO4)C[C@@H]4CC(=O)CC[C@]4(C)[C@H]3C[C@H](OC(=O)c3ccccc3)[C@]12C (some centres not stated)
Ratio [1]: 3.4 | viability [2]: 51%

COC(=O)CCC(C)[C@H]1CC[C@H]2[C@@H]3[C@H](O[C@H]4CCCCO4)C[C@@H]4CC(=O)CC[C@]4(C)[C@H]3C[C@H](OC(=O)c3ccccc3)[C@]12C (some centres not stated)
Ratio [1]: 3.3 | viability [2]: 44.6%

COC(=O)CCC(C)[C@H]1CC[C@H]2[C@@H]3[C@H](OC4=CCOCC4)C[C@@H]4CC(=O)CC[C@]4(C)[C@H]3C[C@H](OC3=CCOCC3)[C@]12C (some centres not stated)
Ratio [1]: 3.7 | viability [2]: 76.3%

CC(=O)[C@H]1CC[C@H]2[C@H]3[C@H]([C@H](O[C@H]4CCCCO4)C[C@]12C)[C@@]1(C)CCC(=O)C[C@@H]1C[C@H]3OC(=O)c1ccccc1
Ratio [1]: 2.3

COC(=O)CCC(C)[C@H]1CC[C@H]2[C@@H]3[C@H](OC(=O)c4ccccc4)C[C@@H]4CC(=O)CC[C@]4(C)[C@H]3C[C@H](O[C@H]3CCCCO3)[C@]12C (some centres not stated)
Ratio [1]: 2.7 | viability [2]: 53.5%

CC(=O)[C@@]1(O[C@@H]2CCCCO2)CC[C@H]2[C@@H]3CCC4=CC(=O)CC[C@]4(C)[C@H]3CC[C@@]21C
Ratio [1]: 2.4

CC(=O)[C@H]1CC[C@H]2[C@H]3[C@H]([C@H](OC(=O)c4ccccc4)C[C@]12C)[C@@]1(C)CCC(=O)C[C@H]1C[C@H]3OC(=O)c1ccccc1
Ratio [1]: 2.5 | viability [2]: 66.4%

COCCCC(C)[C@H]1CC[C@H]2[C@@H]3[C@H](OC(=O)c4ccccc4)C[C@@H]4CC(=O)CC[C@]4(C)[C@H]3C[C@H](O[C@@H]3CCCCO3)[C@]12C (some centres not stated)
Ratio [1]: 2.4 | viability [2]: 54.4%

COC(=O)CCC(C)[C@H]1CC[C@H]2[C@@H]3[C@H](O)C[C@@H]4CC(=O)CC[C@]4(C)[C@H]3C[C@H](O)[C@]12C (some centres not stated)
Ratio [1]: 1.5

CC(=O)[C@H]1CC[C@H]2[C@@H]3CC[C@@H]4CC(=O)CC[C@]4(C)[C@H]3[C@H](O[C@@H]3CCCCO3)C[C@]12C
Ratio [1]: 2.5

COCCCC(C)[C@H]1CC[C@H]2[C@@H]3[C@H](OC(=O)c4ccccc4)C[C@@H]4CC(=O)CC[C@]4(C)[C@H]3C[C@H](OC(=O)c3ccccc3)[C@]12C (some centres not stated)
Ratio [1]: 1.7 | viability [2]: 50.7%

CC(=O)[C@H]1CC[C@H]2[C@H]3[C@H]([C@H](O)C[C@]12C)[C@@]1(C)CCC(=O)C[C@H]1C[C@H]3OC(=O)c1ccccc1
Ratio [1]: 1.4 | viability [2]: 92.9%

CC(=O)[C@H]1CC[C@H]2[C@H]3[C@H]([C@H](O[C@H]4CCCCO4)C[C@]12C)[C@@]1(C)CCC(=O)C[C@H]1C[C@H]3OC(=O)c1ccccc1
Ratio [1]: 2.3 | viability [2]: 100%

CC(=O)[C@H]1CC[C@H]2[C@H]3[C@H]([C@H](OC(=O)c4ccccc4)C[C@]12C)[C@@]1(C)CCC(=O)C[C@H]1C[C@H]3O[C@@H]1CCCCO1
Ratio [1]: 2.8 | viability [2]: 61.5%

COCO[C@H]1C[C@H]2[C@@H]([C@H](O)C[C@@H]3CC(=O)CC[C@@]32C)[C@@H]2CC[C@H](C(C)CCC(=O)OC)[C@@]12C (some centres not stated)
Ratio [1]: 2.1 | viability [2]: 84.7%

CC(=O)[C@H]1CC[C@H]2[C@H]3[C@H]([C@H](O)C[C@]12C)[C@@]1(C)CCC(=O)C[C@H]1C[C@H]3O
Ratio [1]: 1.1

CC(=O)[C@H]1CC[C@H]2[C@H]3[C@H]([C@H](O[C@@H]4CCCCO4)C[C@]12C)[C@@]1(C)CCC(=O)C[C@@H]1C[C@H]3OC(=O)c1ccccc1
Ratio [1]: 2.4 | viability [2]: 77.8%

CC(=O)[C@H]1CC[C@H]2[C@@H]3CC[C@@H]4CC(=O)CC[C@]4(C)[C@H]3CC[C@]12C
Ratio [1]: 1.2

COCO[C@@H]1C[C@@H]2CC(=O)CC[C@]2(C)[C@H]2C[C@H](O)[C@]3(C)[C@@H](C(C)CCC(=O)OC)CC[C@H]3[C@H]12 (some centres not stated)
Ratio [1]: 1.8 | viability [2]: 95.7%

CC(=O)[C@H]1CC[C@H]2[C@@H]3CCC4=CC(=O)CC[C@]4(C)[C@H]3[C@H](O[C@H]3CCCCO3)C[C@]12C
Ratio [1]: 2.4

CC(=O)[C@H]1CC[C@H]2[C@@H]3CCC4=CC(=O)CC[C@]4(C)[C@H]3[C@H](O)C[C@]12C
Ratio [1]: 1

COC(=O)CCC(C)[C@H]1CC[C@H]2[C@@H]3[C@H](OC4CCCCO4)C[C@@H]4CC(=O)CC[C@]4(C)[C@H]3C[C@H](OC3CCCCO3)[C@]12C (mixture of isomers)
Ratio [1]: 3.5 | viability [2]: 63.2%

CC(=O)[C@@]1(O[C@H]2CCCCO2)CC[C@H]2[C@@H]3CCC4=CC(=O)CC[C@]4(C)[C@H]3CC[C@@]21C
Ratio [1]: 2.8

C[C@]12CC[C@H]3[C@@H](CCC4=CC(=O)CC[C@@]43C)[C@@H]1CC[C@@H]2C(=O)COC1CCCCO1 (mixture of isomers)
Ratio [1]: 1.6

CC(=O)[C@H]1CC[C@H]2[C@H]3[C@H]([C@H](OC(=O)c4ccccc4)C[C@]12C)[C@@]1(C)CCC(=O)C[C@@H]1C[C@H]3OC(=O)c1ccccc1
Ratio [1]: 2.5 | viability [2]: 71.1%

CC(=O)[C@@]1(O)CC[C@H]2[C@@H]3CC[C@@H]4CC(=O)CC[C@]4(C)[C@H]3[C@H](O)C[C@@]21C
Ratio [1]: 1

— ChEMBL document CHEMBL3414422, “Synthesis of new steroidal inhibitors of P-glycoprotein-mediated multidrug resistance and biological evaluation on K562/R7 erythroleukemia cells” (J Med Chem, 2015)
